Laboratory results as given in ChEMBL document CHEMBL2146476, “Discovery of selective glucocorticoid receptor modulator MK-5932” (Bioorg Med Chem, 2011).
Active and inactive are the calls of the source. The calls are words filed in the database; no cut-off is given here.

How the values were obtained:
Liver microsomes [1] = assay: Drug metabolism in human liver microsomes assessed as metabolite M2 level up to 50 mins by LC-MS analysis; format: ADME, Microsome
Liver microsomes [2] = assay: Drug metabolism in rat liver microsomes assessed as metabolite M2 level up to 50 mins by LC-MS analysis; format: ADME, Microsome
[3] = biological target: T1, Glucocorticoid receptor (Homo sapiens) (UniProt P04150); assay: Transrepression activity at glucocorticoid receptor in human LPS and TPA-stimulated U937 cells assessed as effect on glucocorticoid-induced TNFalpha repression by beta lactamase reporter gene assay relative to dexamethasone; format: cell-based; conditions: U-937
T1 sequence (whole entry): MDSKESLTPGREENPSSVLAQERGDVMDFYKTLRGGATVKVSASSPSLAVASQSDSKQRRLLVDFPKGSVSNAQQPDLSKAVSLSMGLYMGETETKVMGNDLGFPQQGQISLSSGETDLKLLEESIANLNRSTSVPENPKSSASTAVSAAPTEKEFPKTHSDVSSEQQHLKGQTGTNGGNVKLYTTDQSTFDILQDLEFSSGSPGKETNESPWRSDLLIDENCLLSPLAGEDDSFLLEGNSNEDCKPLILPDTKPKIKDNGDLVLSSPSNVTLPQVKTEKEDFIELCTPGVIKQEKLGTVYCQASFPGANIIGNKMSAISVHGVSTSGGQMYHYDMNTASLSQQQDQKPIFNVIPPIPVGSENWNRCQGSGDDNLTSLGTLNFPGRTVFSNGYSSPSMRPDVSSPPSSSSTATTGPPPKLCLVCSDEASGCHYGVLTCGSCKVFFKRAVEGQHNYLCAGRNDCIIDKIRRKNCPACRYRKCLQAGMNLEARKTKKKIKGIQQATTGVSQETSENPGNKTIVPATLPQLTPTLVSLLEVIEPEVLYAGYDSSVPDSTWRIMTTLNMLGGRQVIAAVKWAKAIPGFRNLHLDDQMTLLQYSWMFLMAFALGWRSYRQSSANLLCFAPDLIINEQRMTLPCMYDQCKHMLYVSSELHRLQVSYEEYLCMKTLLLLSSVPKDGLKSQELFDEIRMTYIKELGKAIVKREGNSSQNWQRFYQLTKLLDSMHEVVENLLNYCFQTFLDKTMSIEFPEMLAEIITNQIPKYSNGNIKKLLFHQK
Summary of the method: (§1)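 U937 cells stably carrying a β-lactamase reporter driven by the human TNF-α promoter (-1083 to +182), in 5% charcoal-stripped FBS. Stimulated with 1 µg/mL LPS plus 50 ng/mL TPA, compound exposure 16 h. β-Lactamase read out. Activity expressed as percent of the span between DMSO and 100 nM dexamethasone controls. Mean of at least three runs.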

Liver microsomes [4] = assay: Drug metabolism in human liver microsomes assessed as metabolite M1 level up to 50 mins by LC-MS analysis; format: ADME, Microsome
Liver microsomes [5] = assay: Drug metabolism in rat liver microsomes assessed as metabolite M3 level up to 50 mins by LC-MS analysis; format: ADME, Microsome
Liver microsomes [6] = assay: Drug metabolism in human liver microsomes assessed as metabolite M3 level up to 50 mins by LC-MS analysis; format: ADME, Microsome
[7] = biological target: T1, Glucocorticoid receptor (Homo sapiens); assay: Transrepression activity at glucocorticoid receptor in human LPS and TPA-stimulated U937 cells assessed as effect on glucocorticoid-induced TNFalpha repression by beta lactamase reporter gene assay; format: cell-based; conditions: U-937; summary of the method: as §1
[8] = biological target: T1, Glucocorticoid receptor (Homo sapiens); assay: Transactivation activity at GR-mediated modulation of MMTV promoter activity in human A549 cells transfected with luciferase gene linked to MMTV promoter after 16 hrs by luciferase reporter gene assay relative to dexamethasone; format: cell-based
Summary of the method: (§2)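 HeLa or A549 cells transiently transfected with a luciferase reporter under the MMTV promoter (two GREs), in 10% charcoal-stripped FBS. Compound exposure 16 h, then luciferase measured. Activity expressed as percent of the span between DMSO and dexamethasone controls. Mean of at least three runs.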

Rattus norvegicus [9] = assay: Toxicity in oxazolone-induced Sprague-Dawley rat chronic dermatitis model assessed as increase in plasma insulin level at 0.3 to 60 mg/kg, po qd administered after 7 days of oxazolone sensitization measured after 4 to 5 hrs last post treatment on day 14; format: organism-based; design: route oral; conditions: in vivo
Summary of the method: (§3)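 Intact 6-month-old female Sprague-Dawley rats sensitized with oxazolone on ventral abdomen on Day 0. One randomly selected ear challenged with oxazolone on Days 7 and 9, other ear given vehicle. Daily oral dosing for 7 d from Day 7, with 6-methylprednisolone or DEX as positive controls. Blood taken ~4-5 h after last dose for plasma insulin. Inflammation read as inter-ear thickness difference.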

Glucocorticoid receptor = biological target: T2, Glucocorticoid receptor (Homo sapiens, UniProt P04150); assay: Displacement of [3H]-dexamethasone from human full length GR expressed in insect Sf21 cells
T2 sequence (P04150 whole entry): T1 sequence (whole entry)
Summary of the method: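 Human full-length GR expressed in insect cells, incubated with compound and 3H-dexamethasone overnight at 4 °C. Bound radioactivity quantified after filtration capture. Nonspecific binding defined with excess unlabelled dexamethasone. Mean of at least two runs.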

[10] = biological target: T1, Glucocorticoid receptor (Homo sapiens); assay: Transactivation activity at GR-mediated modulation of MMTV promoter activity in human HeLa cells transfected with luciferase gene linked to MMTV promoter after 16 hrs by luciferase reporter gene assay relative to dexamethasone; format: cell-based; summary of the method: as §2
Liver microsomes [11] = assay: Drug metabolism in rat liver microsomes assessed as metabolite M1 level up to 50 mins by LC-MS analysis; format: ADME, Microsome
[12] = biological target: T1, Glucocorticoid receptor (Homo sapiens); assay: Transactivation activity at GR-mediated modulation of MMTV promoter activity in human A549 cells transfected with luciferase gene linked to MMTV promoter after 16 hrs by luciferase reporter gene assay; format: cell-based; summary of the method: as §2
[13] = biological target: T1, Glucocorticoid receptor (Homo sapiens); assay: Transactivation activity at GR-mediated modulation of MMTV promoter activity in human HeLa cells transfected with luciferase gene linked to MMTV promoter after 16 hrs by luciferase reporter gene assay; format: cell-based; summary of the method: as §2
Rattus norvegicus [14] = assay: Antiinflammatory activity in oxazolone-induced Sprague-Dawley rat chronic dermatitis model at 0.3 to 60 mg/kg, po qd administered after 7 days of oxazolone sensitization measured after 4 to 5 hrs last post treatment on day 14; format: functional, organism-based; summary of the method: as §3

## C[C@]12Cc3cnn(-c4ccc(F)cc4)c3C=C1CC[C@@]2(O)CCc1ccc(F)cc1C(N)=O
Liver microsomes [1]
  Drug metabolism: Active
Liver microsomes [2]
  Drug metabolism: Active
[3]
  Emax: 73%
Liver microsomes [4]
  Drug metabolism: Active
Liver microsomes [5]
  Drug metabolism: Not Active
Liver microsomes [6]
  Drug metabolism: Active
[7]
  IP: 131 nM
[8]
  Emax: 35%
Rattus norvegicus [9]
  Activity: Non-toxic
Glucocorticoid receptor
  Ki: 3 nM
[10]
  Emax: 23%
Liver microsomes [11]
  Drug metabolism: Active
[12]
  IP: 186 nM
[13]
  IP: 153 nM
Rattus norvegicus [14]
  Activity: Active
